Values after ≈ are worked out from the molar mass of the structure shown. Active and inactive are the calls of the source. The rule behind the calls is not given here. Numbered stars: 1 amine (or outer) side, 2 acyl side, 3 side chain; on linkers, the order of the positions; unused ones are H or OH. Bridge positions count the residues as written; N and C are the ends. Square brackets hold non-standard residues; d marks the D form. Peptide text beside a SMILES is read from it. * marks the point of attachment. hTyr(3S-OH,4S-OH,3'-OSO3H) = N[C@H](C(=O)O)[C@H](O)[C@@H](O)c1ccc(O)c(OS(=O)(=O)O)c1; pTerphenylCO(4''-OnC5H11) = CCCCCOc1ccc(-c2ccc(-c3ccc(C(=O)*)cc3)cc2)cc1; Orn(4R-OH,5R-OH) = O=C([C@H](C[C@@H](O)[C@@H](O)N[*:3])N[*:1])[*:2]; hTyr(3S-OH,4S-OH) = N[C@H](C(=O)O)[C@H](O)[C@@H](O)c1ccc(O)cc1; Pro(3S-OH,4S-Me) = C[C@H]1CN[C@H](C(=O)O)[C@H]1O; X1 = CCCCCOc1ccc(-c2cc(-c3ccc(C(=O)*)cc3)no2)cc1; Gln(3R-OH) = NC(=O)C[C@@H](O)[C@H](N)C(=O)O; Hyp = O=C(O)[C@@H]1C[C@@H](O)CN1
Legend:
[1] = Antifungal activity against Madurella mycetomatis isolate 31 by XTT assay; format: functional
How it was run: (§1)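 Ketoconazole, caspofungin and anidulafungin diluted in DMSO, micafungin in normal saline. Viability read by XTT reduction. MIC is the first concentration giving >80% spectrophotometric reduction. Done independently in triplicate.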

[2] = Antifungal activity against Madurella mycetomatis isolate 54 by XTT assay; format: functional; how it was run: as §1
[3] = Antifungal activity against Madurella mycetomatis isolate 46 by XTT assay; format: functional; how it was run: as §1
[4] = Antifungal activity against Madurella mycetomatis isolate 55 by XTT assay; format: functional; how it was run: as §1
[5] = Antifungal activity against Madurella mycetomatis isolate 49 by XTT assay; format: functional; how it was run: as §1
[6] = Antifungal activity against Madurella mycetomatis isolate 52 by XTT assay; format: functional; how it was run: as §1
[7] = Antifungal activity against Madurella mycetomatis isolate 39 by XTT assay; format: functional; how it was run: as §1
[8] = Antifungal activity against Madurella mycetomatis isolate 41 by XTT assay; format: functional; how it was run: as §1
[9] = Antifungal activity against Madurella mycetomatis isolate 45 by XTT assay; format: functional; how it was run: as §1
[10] = Antifungal activity against Madurella mycetomatis isolate 36 by XTT assay; format: functional; how it was run: as §1
[11] = Antifungal activity against Madurella mycetomatis isolate 73 by XTT assay; format: functional; how it was run: as §1
[12] = Antifungal activity against Madurella mycetomatis isolate 50 by XTT assay; format: functional; how it was run: as §1
[13] = Antifungal activity against Madurella mycetomatis isolate 43 by XTT assay; format: functional; how it was run: as §1
[14] = Antifungal activity against Madurella mycetomatis isolate 64 by XTT assay; format: functional; how it was run: as §1
[15] = Antifungal activity against Madurella mycetomatis isolate 68 by XTT assay; format: functional; how it was run: as §1
[16] = Antifungal activity against Madurella mycetomatis isolate 83 by XTT assay; format: functional; how it was run: as §1
[17] = Antifungal activity against Madurella mycetomatis isolate 35 by XTT assay; format: functional; how it was run: as §1
Aspergillus fumigatus [18] = test: Inhibition of beta-1,3-D-glucan synthesis in Aspergillus fumigatus ATCC 204305 after 48 hrs by […] assay; format: functional, organism-based
How it was run: (§2)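 A conidial suspension in RPMI was exposed to drug in tubes for 48 h. Mycelium was freeze-dried, taken up in 1 M NaOH, probe-sonicated for 15 s and held at 52°C for 30 min. Glucan was measured by aniline blue fluorescence with curdlan as standard, then corrected to viable cells by XTT. Results are means with standard deviation.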

Aspergillus fumigatus [19] = test: Antifungal activity against Aspergillus fumigatus ATCC 204305 by XTT assay; format: functional; details: for minimal effective concentration: read-out: MEC
How it was run: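 XTT viability assay in RPMI, run independently in triplicate, with a conidial inoculum. Twofold dilutions from 0.007 to 128 mg/liter for echinocandins and 0.016 to 16 mg/liter for KTZ. Drugs dissolved in DMSO, except micafungin in normal saline. MIC is the first concentration giving more than 80% spectrophotometric reduction. MEC is the first concentration with altered growth.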

Madurella mycetomatis = test: Inhibition of beta-1,3-D-glucan synthesis in Madurella mycetomatis isolate 55 after 7 days by […] assay; format: functional
How it was run: as §2, with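 “hyphal” for “conidial”, “7 days at 37°C.” for “48 h.”, “scaled” for “corrected”, “from XTT relative to growth control.” for “by XTT.”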

Row | Structure (SMILES) | MIC [1] | MIC [2] | MIC [3] | MIC [4] | MIC [5] | MIC [6] | MIC [7] | MIC [8] | MIC [9] | MIC [10] | MIC [11] | MIC [12] | MIC [13] | MIC [14] | MIC [15] | MIC [16] | MIC [17] | inhibition (Aspergillus fumigatus [18]) | MIC (Aspergillus fumigatus [19]) | inhibition (Madurella mycetomatis) | other results
1 | CC(=O)N1CCN(c2ccc(OCC3COC(Cn4ccnc4)(c4ccc(Cl)cc4Cl)O3)cc2)CC1 (configuration not stated) | 0.063 µg/mL (≈ 0.119 µM) | 0.031 µg/mL (≈ 0.0583 µM) | 0.016 µg/mL (≈ 0.0301 µM) | 0.25 µg/mL (≈ 0.47 µM) | 0.031 µg/mL (≈ 0.0583 µM) | 0.25 µg/mL (≈ 0.47 µM) | 0.031 µg/mL (≈ 0.0583 µM) | 0.125 µg/mL (≈ 0.235 µM) | 0.25 µg/mL (≈ 0.47 µM) | 0.063 µg/mL (≈ 0.119 µM) | 0.063 µg/mL (≈ 0.119 µM) | 0.063 µg/mL (≈ 0.119 µM) | 0.063 µg/mL (≈ 0.119 µM) | 0.063 µg/mL (≈ 0.119 µM) | 0.125 µg/mL (≈ 0.235 µM) | 0.125 µg/mL (≈ 0.235 µM) | 1 µg/mL (≈ 1.88 µM) |  |  |  | 
2 | CCCCCOc1ccc(-c2ccc(-c3ccc(C(=O)N[C@H]4C[C@@H](O)[C@@H](O)NC(=O)[C@@H]5[C@@H](O)[C@@H](C)CN5C(=O)[C@H]([C@@H](C)O)NC(=O)[C@H]([C@H](O)[C@@H](O)c5ccc(O)cc5)NC(=O)[C@@H]5C[C@@H](O)CN5C(=O)[C@H]([C@@H](C)O)NC4=O)cc3)cc2)cc1 [ANIDULAFUNGIN] ({pTerphenylCO(4''-OnC5H11)}-[Orn(4R-OH,5R-OH)]T[Hyp][hTyr(3S-OH,4S-OH)]T[Pro(3S-OH,4S-Me)]; lactam 1-C) | > 128 µg/mL | > 128 µg/mL | > 128 µg/mL | > 128 µg/mL | > 128 µg/mL | > 128 µg/mL | > 128 µg/mL | 0.5 µg/mL (≈ 0.438 µM) | > 128 µg/mL | > 128 µg/mL | > 128 µg/mL | > 128 µg/mL | > 128 µg/mL | > 128 µg/mL | > 128 µg/mL | > 128 µg/mL | > 128 µg/mL | inactive | > 128 µg/mL | inactive | minimal effective concentration (Aspergillus fumigatus [19]): < 0.007 µg/mL
3 | CC[C@H](C)C[C@H](C)CCCCCCCCC(=O)N[C@H]1C[C@@H](O)[C@@H](NCCN)NC(=O)[C@@H]2[C@@H](O)CCN2C(=O)[C@H]([C@H](O)CCN)NC(=O)[C@H]([C@H](O)[C@@H](O)c2ccc(O)cc2)NC(=O)[C@@H]2C[C@@H](O)CN2C(=O)[C@H]([C@@H](C)O)NC1=O [CASPOFUNGIN] | 64 µg/mL (≈ 58.5 µM) | 64 µg/mL (≈ 58.5 µM) | 64 µg/mL (≈ 58.5 µM) | 128 µg/mL (≈ 117 µM) | 32 µg/mL (≈ 29.3 µM) | 128 µg/mL (≈ 117 µM) | 64 µg/mL (≈ 58.5 µM) | 16 µg/mL (≈ 14.6 µM) | 64 µg/mL (≈ 58.5 µM) | 128 µg/mL (≈ 117 µM) | 64 µg/mL (≈ 58.5 µM) | 128 µg/mL (≈ 117 µM) | 128 µg/mL (≈ 117 µM) | 64 µg/mL (≈ 58.5 µM) | 64 µg/mL (≈ 58.5 µM) | 128 µg/mL (≈ 117 µM) | 128 µg/mL (≈ 117 µM) |  | 128 µg/mL (≈ 117 µM) | inactive | minimal effective concentration (Aspergillus fumigatus [19]): 0.125 µg/mL
4 | CCCCCOc1ccc(-c2cc(-c3ccc(C(=O)N[C@H]4C[C@@H](O)[C@@H](O)NC(=O)[C@@H]5[C@@H](O)[C@@H](C)CN5C(=O)[C@H]([C@H](O)CC(N)=O)NC(=O)[C@H]([C@H](O)[C@@H](O)c5ccc(O)c(OS(=O)(=O)O)c5)NC(=O)[C@@H]5C[C@@H](O)CN5C(=O)[C@H]([C@@H](C)O)NC4=O)cc3)no2)cc1 [MICAFUNGIN] (X1-[Orn(4R-OH,5R-OH)]T[Hyp][hTyr(3S-OH,4S-OH,3'-OSO3H)][Gln(3R-OH)][Pro(3S-OH,4S-Me)]; lactam 1-C) | > 128 µg/mL | > 128 µg/mL | > 128 µg/mL | > 128 µg/mL | > 128 µg/mL | > 128 µg/mL | > 128 µg/mL | 8 µg/mL (≈ 6.3 µM) | > 128 µg/mL | > 128 µg/mL | > 128 µg/mL | > 128 µg/mL | 128 µg/mL (≈ 101 µM) | > 128 µg/mL | > 128 µg/mL | 128 µg/mL (≈ 101 µM) | > 128 µg/mL | inactive |  | inactive | 

— ChEMBL document CHEMBL1671690, “Madurella mycetomatis is not susceptible to the echinocandin class of antifungal agents” (2010)
